Experiments:
[1] = target: Serotonin 1 (5-HT1) receptor (Rattus norvegicus) (UniProt P28564+P30940+P19327+P28565); assay: Compound is evaluated for binding affinity towards 5-hydroxytryptamine 1 receptor using [3H]5-HT in rat brain cortex at 10 uM; format: tissue-based
Method in brief: (§1)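 Radioligand competition binding was done by an outside contract lab (Pan Lab). Inhibition constants (Ki) were derived from displacement of the stated tritiated ligand. Each compound was tested at 10 µM. Where inhibition at that concentration stayed below 50%, no Ki was reported.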

[2] = target: T1, 5-hydroxytryptamine receptor 1A (Rattus norvegicus, UniProt P19327); assay: Compound is evaluated for binding affinity towards 5-hydroxytryptamine 1A receptor using [3H]-8-OH- -DPAT in rat brain cortex; format: tissue-based
T1 sequence (P19327 whole entry): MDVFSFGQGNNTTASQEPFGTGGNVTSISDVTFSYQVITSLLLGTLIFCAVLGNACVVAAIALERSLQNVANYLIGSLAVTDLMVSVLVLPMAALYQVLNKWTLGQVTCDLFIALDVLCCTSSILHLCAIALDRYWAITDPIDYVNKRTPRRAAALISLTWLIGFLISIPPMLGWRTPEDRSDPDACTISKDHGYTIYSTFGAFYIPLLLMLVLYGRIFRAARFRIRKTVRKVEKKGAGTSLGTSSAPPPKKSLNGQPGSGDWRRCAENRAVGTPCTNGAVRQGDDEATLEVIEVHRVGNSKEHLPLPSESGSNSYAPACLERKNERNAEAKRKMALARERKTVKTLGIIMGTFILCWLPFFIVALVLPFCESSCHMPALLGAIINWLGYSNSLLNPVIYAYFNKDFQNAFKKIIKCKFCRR
Method in brief: (§2)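 Contract radioligand competition binding. Sources: 5-HT1 and 5-HT1A in rat brain cortex; 5-HT2 and σ2 in rat brain; σ in guinea pig brain; D2, rhD2 and rhD3 in CHO cells with [³H]spiperone; H1 in guinea pig lung with [³H]pyrilamine. Inhibition constants reported; no constant given where inhibition at 10 µM was below 50%.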

[3] = Selectivity ratio for binding affinity towards alpha2 and alpha-1 adrenoceptors
Method in brief: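 Ratio of α2 Ki ([³H]clonidine binding) to α1 Ki ([³H]prazosin binding), both measured in rat cortical membrane competition assays.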

[4] = target: Sodium channel alpha subunits; brain (Types I, II, III) (Rattus norvegicus) (UniProt P04775+P04774+P08104); assay: Displacement of [3H]batrachotoxin from rat brain sodium channel at 10 uM; format: tissue-based; method in brief: as §1
[5] = target: Alpha-2A adrenergic receptor (Homo sapiens) (UniProt P08913); assay: Compound is evaluated for binding affinity towards Alpha-2A adrenergic receptor using [3H]MK912 at 10 uM
[6] = target: T2, Alpha-1B adrenergic receptor (Rattus norvegicus, UniProt P15823); assay: Displacement of [3H]prazosin from Alpha-1B adrenergic receptor of rat liver membrane
T2 sequence (P15823 whole entry): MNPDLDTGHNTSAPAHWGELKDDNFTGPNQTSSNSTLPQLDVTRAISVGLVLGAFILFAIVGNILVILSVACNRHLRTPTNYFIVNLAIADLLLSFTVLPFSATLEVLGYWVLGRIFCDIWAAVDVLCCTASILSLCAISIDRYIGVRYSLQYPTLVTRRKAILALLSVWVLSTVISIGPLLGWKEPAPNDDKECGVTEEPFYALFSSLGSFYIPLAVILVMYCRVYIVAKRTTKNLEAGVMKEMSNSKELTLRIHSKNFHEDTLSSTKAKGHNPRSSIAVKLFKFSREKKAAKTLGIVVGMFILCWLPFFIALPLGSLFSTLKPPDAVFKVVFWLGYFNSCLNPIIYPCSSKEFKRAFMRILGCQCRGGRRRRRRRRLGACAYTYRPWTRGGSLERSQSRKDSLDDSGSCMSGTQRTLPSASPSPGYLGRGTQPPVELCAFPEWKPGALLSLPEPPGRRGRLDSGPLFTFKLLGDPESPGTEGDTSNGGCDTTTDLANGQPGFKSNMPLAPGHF
Method in brief: (§3)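 Triplicate competition binding against 0.2-0.25 nM [³H]prazosin in Tris buffer pH 7.4, 30 min at room temperature. Competitor range 0.1-200 nM. Nonspecific binding defined with 10 µM phentolamine. Reaction stopped by GF/B filtration with two cold Tris washes. Membrane protein 300-400 µg per assay. Ki calculated from the data; mean ± SEM of 3-6 experiments.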

[7] = target: T3, D(3) dopamine receptor (Homo sapiens, UniProt P35462); assay: Compound is evaluated for binding affinity towards recombinant human Dopamine receptor D3 using [3H]spiperone in CHO cells; format: cell-based; method in brief: as §2
T3 sequence (P35462 whole entry): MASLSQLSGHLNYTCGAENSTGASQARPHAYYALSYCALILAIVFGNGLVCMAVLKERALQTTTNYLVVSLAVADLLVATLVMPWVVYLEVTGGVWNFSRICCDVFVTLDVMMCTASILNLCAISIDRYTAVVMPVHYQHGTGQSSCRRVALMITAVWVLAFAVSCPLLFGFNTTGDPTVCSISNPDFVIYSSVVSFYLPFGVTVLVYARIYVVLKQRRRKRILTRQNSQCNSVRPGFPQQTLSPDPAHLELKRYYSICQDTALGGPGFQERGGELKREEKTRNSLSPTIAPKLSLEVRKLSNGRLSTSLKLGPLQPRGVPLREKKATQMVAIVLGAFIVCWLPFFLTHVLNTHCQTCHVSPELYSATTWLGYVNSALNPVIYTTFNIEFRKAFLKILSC

[8] = target: Histamine H1 receptor (Cavia porcellus, UniProt P31389); assay: Compound is evaluated for binding affinity towards Histamine H1 receptor using [3H]pyrilamine in guinea pig lung; format: tissue-based; method in brief: as §2
Chain of Histamine H1 receptor (P31389 whole entry): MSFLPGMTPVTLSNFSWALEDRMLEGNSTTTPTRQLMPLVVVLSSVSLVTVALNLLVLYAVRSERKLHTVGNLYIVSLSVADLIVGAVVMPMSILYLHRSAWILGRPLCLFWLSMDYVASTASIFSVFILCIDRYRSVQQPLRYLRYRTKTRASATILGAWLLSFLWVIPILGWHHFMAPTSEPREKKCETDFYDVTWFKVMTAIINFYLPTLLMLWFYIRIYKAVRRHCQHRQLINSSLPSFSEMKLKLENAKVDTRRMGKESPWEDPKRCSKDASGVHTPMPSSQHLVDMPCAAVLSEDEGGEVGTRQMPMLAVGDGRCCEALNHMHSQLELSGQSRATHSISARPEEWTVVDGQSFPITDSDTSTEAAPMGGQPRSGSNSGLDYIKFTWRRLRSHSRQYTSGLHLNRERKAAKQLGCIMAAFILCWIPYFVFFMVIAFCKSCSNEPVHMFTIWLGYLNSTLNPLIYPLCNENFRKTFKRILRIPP

[9] = test system: Sigma 2 receptor; assay: (§4) Binding affinity towards Sigma 2 receptor using [3H]ifenprodil in rat brain; format: tissue-based; settings: concentration not given here; method in brief: as §1
[10] = target: Alpha-2B adrenergic receptor (Homo sapiens) (UniProt P18089); assay: Compound is evaluated for binding affinity towards Alpha-2B adrenergic receptor using [3H]yohimbine at 10 uM
[11] = target: T4, D(2) dopamine receptor (Homo sapiens, UniProt P14416); assay: Compound is evaluated for binding affinity towards recombinant human Dopamine receptor D2 using [3H]spiperone in CHO cells; format: cell-based; method in brief: as §2
T4 sequence (P14416 whole entry): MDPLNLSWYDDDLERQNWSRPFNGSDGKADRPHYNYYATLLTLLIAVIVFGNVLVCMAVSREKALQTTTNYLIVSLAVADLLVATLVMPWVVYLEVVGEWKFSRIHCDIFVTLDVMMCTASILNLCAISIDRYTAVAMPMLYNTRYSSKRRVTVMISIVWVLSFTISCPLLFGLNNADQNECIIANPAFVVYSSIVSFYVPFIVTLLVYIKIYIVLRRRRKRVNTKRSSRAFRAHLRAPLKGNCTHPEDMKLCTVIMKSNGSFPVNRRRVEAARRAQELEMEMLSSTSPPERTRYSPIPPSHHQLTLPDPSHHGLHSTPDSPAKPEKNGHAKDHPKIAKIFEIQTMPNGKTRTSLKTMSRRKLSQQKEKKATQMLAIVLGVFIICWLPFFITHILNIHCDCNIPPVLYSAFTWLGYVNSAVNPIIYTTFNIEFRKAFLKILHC

[12] = target: T4, D(2) dopamine receptor; assay: Compound is evaluated for binding affinity towards Dopamine receptor D2 using [3H]spiperone in CHO cells; format: cell-based; method in brief: as §2
[13] = target: T5, Alpha-1A adrenergic receptor (Rattus norvegicus, UniProt P43140); assay: Displacement of [3H]prazosin from Alpha-1A adrenergic receptor of rat submaxillary gland membranes; format: cell membranes, Membrane; method in brief: as §3
T5 sequence (P43140 whole entry): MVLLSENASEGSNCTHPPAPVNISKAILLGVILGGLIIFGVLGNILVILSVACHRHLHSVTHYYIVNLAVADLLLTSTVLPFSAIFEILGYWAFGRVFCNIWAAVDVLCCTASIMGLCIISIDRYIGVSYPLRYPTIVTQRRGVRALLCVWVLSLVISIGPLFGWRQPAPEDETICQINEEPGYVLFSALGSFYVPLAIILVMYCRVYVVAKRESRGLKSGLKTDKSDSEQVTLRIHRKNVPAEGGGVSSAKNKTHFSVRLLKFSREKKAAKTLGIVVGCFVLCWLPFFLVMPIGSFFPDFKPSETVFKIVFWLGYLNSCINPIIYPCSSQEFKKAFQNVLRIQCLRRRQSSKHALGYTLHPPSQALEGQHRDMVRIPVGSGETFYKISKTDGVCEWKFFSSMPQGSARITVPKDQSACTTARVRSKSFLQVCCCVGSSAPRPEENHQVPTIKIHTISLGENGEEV

[14] = target: Serotonin 2 (5-HT2) receptor (Rattus norvegicus, UniProt P30994+P08909+P14842); assay: Compound is evaluated for binding affinity towards 5-hydroxytryptamine 2 receptor using [3H]ketanserin in rat brain; format: tissue-based; method in brief: as §2
[15] = target: Sodium channel alpha subunits; brain (Types I, II, III) (Rattus norvegicus, UniProt P04775+P04774+P08104); assay: Displacement of [3H]batrachotoxin from rat brain sodium channel; format: tissue-based; method in brief: as §1
[16] = target: T6, Alpha-2B adrenergic receptor (Homo sapiens, UniProt P18089); assay: Compound is evaluated for binding affinity towards Alpha-2B adrenergic receptor using [3H]yohimbine
T6 sequence (P18089 whole entry): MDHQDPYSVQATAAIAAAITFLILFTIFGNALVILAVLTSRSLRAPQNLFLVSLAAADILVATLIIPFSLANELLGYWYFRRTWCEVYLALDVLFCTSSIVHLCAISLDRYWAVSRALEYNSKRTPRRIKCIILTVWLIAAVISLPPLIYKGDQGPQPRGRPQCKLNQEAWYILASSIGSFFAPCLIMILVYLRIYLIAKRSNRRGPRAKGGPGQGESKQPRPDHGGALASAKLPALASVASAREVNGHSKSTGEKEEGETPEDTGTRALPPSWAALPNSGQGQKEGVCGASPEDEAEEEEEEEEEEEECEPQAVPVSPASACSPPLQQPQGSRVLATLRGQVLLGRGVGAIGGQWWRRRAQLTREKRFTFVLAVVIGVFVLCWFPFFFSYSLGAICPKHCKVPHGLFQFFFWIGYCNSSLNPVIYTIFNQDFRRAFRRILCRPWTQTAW

[17] = target: Sigma 2 receptor; assay: as §4; format: tissue-based; method in brief: as §2
[18] = target: T4, D(2) dopamine receptor; assay: Compound is evaluated for binding affinity towards Dopamine receptor D2 using [3H]spiperone in CHO cells at 10 uM; format: cell-based
[19] = target: Serotonin 1 (5-HT1) receptor (Rattus norvegicus, UniProt P28564+P30940+P19327+P28565); assay: Compound is evaluated for binding affinity towards 5-hydroxytryptamine 1 receptor using [3H]5-HT in rat brain cortex; format: tissue-based; method in brief: as §2
[20] = target: T3, D(3) dopamine receptor; assay: Compound is evaluated for binding affinity towards recombinant human Dopamine receptor D3 using [3H]spiperone in CHO cells at 10 uM; format: cell-based
Method in brief: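 Single-concentration screen at 10 µM in contract radioligand binding assays. Records whether inhibition of specific radioligand binding stayed below 50%.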

[21] = target: T7, Alpha-2A adrenergic receptor (Homo sapiens, UniProt P08913); assay: Compound is evaluated for binding affinity towards Alpha-2A adrenergic receptor using [3H]MK912
T7 sequence (P08913 whole entry): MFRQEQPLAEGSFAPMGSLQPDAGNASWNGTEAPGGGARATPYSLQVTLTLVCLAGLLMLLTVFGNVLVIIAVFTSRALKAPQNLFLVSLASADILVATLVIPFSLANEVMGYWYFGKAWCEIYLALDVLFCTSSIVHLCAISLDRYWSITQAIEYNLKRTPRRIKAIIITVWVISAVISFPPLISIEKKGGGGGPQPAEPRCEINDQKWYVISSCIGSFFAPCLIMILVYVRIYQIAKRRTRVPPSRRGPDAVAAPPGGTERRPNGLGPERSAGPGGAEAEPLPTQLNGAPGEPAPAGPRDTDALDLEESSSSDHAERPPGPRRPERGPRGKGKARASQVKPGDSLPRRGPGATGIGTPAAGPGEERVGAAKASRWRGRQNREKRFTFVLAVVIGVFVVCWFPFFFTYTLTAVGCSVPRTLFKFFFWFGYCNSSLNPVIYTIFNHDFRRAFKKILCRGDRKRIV

Question: What does the source list for COc1ccccc1N1CCN(CC2CN=C3c4ccccc4NC(=O)N32)CC1 (stereo not drawn)?
Answer: inhibition [1]: < 50%; Ki [2]: 155 nM; Ratio [3]: 2820; inhibition [4]: < 50%; inhibition [5]: < 50%; Ki [6]: 0.67 nM; Ki [7]: 985 nM; Ki [8]: 2320 nM; inhibition [9]: < 50%; inhibition [10]: < 50%; Ki [11]: 239 nM; Ki [12]: 158 nM; Ki [13]: 0.26 nM; Ki [14]: 377 nM

Question: Which results are given for COc1ccccc1N1CCN(CCn2c(=O)[nH]c3ccccc3c2=O)CC1?
Answer: Ki [15]: 3680 nM; Ki [2]: 16 nM; Ki [16]: 56 nM; Ratio [3]: 6400; Ki [6]: 1.1 nM; Ki [17]: 2500 nM; Ki [8]: 685 nM; Ki [18]: 32 nM; Ki [19]: 1510 nM; Ki [20]: 73 nM; Ki [11]: 132 nM; Ki [13]: 0.5 nM; Ki [21]: 1810 nM; Ki [14]: 180 nM

From ChEMBL document CHEMBL1131058, “Studies on quinazolines and 1,2,4-benzothiadiazine 1,1-dioxides. 8.1, 2 synthesis and pharmacological evaluation of tricyclic fused quinazolines and 1,2,4-benzothiadiazine 1,1-dioxides as potential alpha1-adrenoceptor antagonists” (J Med Chem, 1998)
